Bioassay records deposited in PubChem by several laboratories.
NS3 helicase inh: inhibitors of HCV NS3 helicase, primary screen, biochemical, Cy5 molecular beacon fluorescence | NS3 helicase DNA unwinding | inhibition, % at 10.9 µM | 0.56% of 290,000 active | AID 1800, 2009;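 active = inhibition above the mean of all tested compounds plus 3 SD, set per campaign, cut at about 35% in these data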
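System: HCV NS3 helicase fragment; control set: DMSO and thioflavine S; technique: Cy5 fluorescence at 0 and 60 min, beacon hairpin quenching; reagent: beacon DNA duplex substrate plus ATP; replicates: singlicate; schedule: 1 h reaction at 25 °C, ATP-initiated; medium: MOPS buffer pH 6.5 with MgCl2, DTT, Tween20, BSA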
core dimer inh: inhibitors of HCV core protein dimerization, primary screen, biochemical, TR-FRET, high-throughput. 0.33% of 300,000 active. AID 1899, 2009. inhibition, % at 5 µM. TR-FRET GST/Flag-core106 dimerization, 1536-well;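 active = inhibition above the mean of all tested compounds plus 3 SD, set per screening campaign, cut at about 45% in these data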
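Assay system: Tagged HCV core106 pair (GST and Flag) | Buffer or medium: KF-containing HEPES buffer, pH 7.45, DTT, CHAPS, BSA | Also added: Eu donor and XL665 acceptor anti-tag antibodies | Dosing: One concentration, 5 µM, in 0.5% DMSO | Timing: 4 h at 22.5 °C | Technique: TR-FRET 671 and 617 nm emission | Repeats: Singlicate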
DAGLB inhibitor: DAGLB lipase inhibitors, primary screen, biochemical, fluorescence, HTS. HEK293T DAGLB membrane lysate, EnzChek fluorogenic substrate. 0.059% of 340,000 active. inhibition, % at 5.17 µM; in the data active = inhibition above about 34%
GRK2 aptamer HTS: compounds blocking aptamer binding on GRK2 – biochemical, human GRK2, bead flow cytometry, HTS, primary screen; 0.59% of 330,000 active; FAM-aptamer displacement from GRK2; inhibition of aptamer binding, % at 10 µM; Beta-adrenergic receptor kinase 1 (Homo sapiens), P25098;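 active = inhibition of aptamer binding above 40%, roughly 3 SD of noise, on plates passing a quality check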;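 note: median bead fluorescence of bound FAM aptamer so fluorescent compounds give negative values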
Target sequence (P25098 whole entry, looked up): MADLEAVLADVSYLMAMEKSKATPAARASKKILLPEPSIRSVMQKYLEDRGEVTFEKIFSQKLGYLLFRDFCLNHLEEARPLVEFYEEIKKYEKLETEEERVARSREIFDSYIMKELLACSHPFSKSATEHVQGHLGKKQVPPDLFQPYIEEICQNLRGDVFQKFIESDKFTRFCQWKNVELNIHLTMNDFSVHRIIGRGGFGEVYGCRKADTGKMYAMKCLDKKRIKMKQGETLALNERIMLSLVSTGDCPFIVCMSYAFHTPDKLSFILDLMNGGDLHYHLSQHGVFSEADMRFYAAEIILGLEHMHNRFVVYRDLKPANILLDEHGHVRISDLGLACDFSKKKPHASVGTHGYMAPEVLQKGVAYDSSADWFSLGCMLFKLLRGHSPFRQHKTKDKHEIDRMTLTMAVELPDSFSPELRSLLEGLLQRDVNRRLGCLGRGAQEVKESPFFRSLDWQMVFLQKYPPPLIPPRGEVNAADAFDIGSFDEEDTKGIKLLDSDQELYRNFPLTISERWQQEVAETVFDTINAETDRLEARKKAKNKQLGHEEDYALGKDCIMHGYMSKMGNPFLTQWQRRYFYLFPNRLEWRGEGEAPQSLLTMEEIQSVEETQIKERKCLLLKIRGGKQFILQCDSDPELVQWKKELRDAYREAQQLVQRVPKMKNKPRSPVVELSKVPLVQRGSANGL
DNA FID counter-1: compounds displacing fluorescent DNA intercalator, primary screen, artefact control for HCV NS3 helicase inhibitor project, biochemical, FID fluorescence; DNA fluorescent intercalator displacement; inhibition, % at 7.9 µM; 0.17% of 290,000 active;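 note: higher means more ethidium bromide displaced from hairpin DNA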
GPR7 antag: GPR7 receptor antagonists, primary screen, cell-based, fluorescence, single concentration; GPR7-expressing cells, fluorescence antagonist assay; inhibition, % at 4.4 µM; 1.1% of 290,000 active; in the data active = inhibition above about 16%, passing the limit was not always enough;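 note: cells stimulated with the agonist NPW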
NS3 hel confirm: HCV NS3 helicase inhibitors, retest, confirmation, biochemical, Cy5 molecular beacon fluorescence, triplicate. NS3 helicase DNA unwinding. inhibition, % at 10.9 µM. shares compounds with NS3 helicase inh. 31% of 1,600 active;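 active = inhibition above the mean of all tested compounds plus 3 SD, cutoff set per campaign, cut at about 36% in these data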
DNA FID counter-2: compounds displacing fluorescent DNA intercalator, artefact control for HCV NS3 helicase inhibitor project, biochemical, FID fluorescence, triplicate; shares compounds with NS3 helicase inh; DNA fluorescent intercalator displacement; inhibition, % at 7.9 µM; 4% of 1,600 active;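 note: higher means more displacement of ethidium bromide from the DNA hairpin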
DNA FID DR: compounds displacing fluorescent intercalator from DNA, dose response, counter-screen for HCV NS3 helicase inhibitor project, biochemical, fluorescence. IC50, µM. fluorescent intercalator displacement from DNA. 120 tested, under 10 active. shares compounds with NS3 helicase inh; call rule not given here
Hits are given with their value; . = inactive; / = not tested or not shown. In the library only some 2.2% were active in any assay of this set; here they are far more common. Cut-off read from the data, not from the text of the source, unless noted: active = inhibition above about 37%; inactive = the rest.

SMILES	NS3 helicase inh	core dimer inh	DAGLB inhibitor	GRK2 aptamer HTS	DNA FID counter-1	GPR7 antag	NS3 hel confirm	DNA FID counter-2	others
Cc1ccc(-n2c(SCC(=O)O)nc3sc4c(c3c2=O)C(C)CCC4)cc1 (stereo unspecified)	55	.	.	.	.	.	66	.
COc1cccc(OCCOc2ccc(/C=C3/SC(=S)NC3=O)cc2)c1	48	.	.	.	.	.	54	.
Cc1onc(-c2ccccc2)c1C(=O)N/N=C/c1ccco1	40	.	.	.	.	.	.	.
O=C(c1cnc(Cl)c(Cl)c1)N1CCC(Cc2ccccc2)CC1	37	.	.	.	.	.	.	.
NS(=O)(=O)c1ccc(N2C(=O)C(=O)/C(=C(/O)c3ccccc3)C2c2ccc(Cl)cc2)cc1 (stereo unspecified)	41	.	.	.	.	.	.	.
c1ccc(-c2ccc3c(c2)NCCN3)cc1	.	.	.	.	.	.	/	/
COc1ccc(CC(=O)NNC(=O)COc2ccc(C)cc2)cc1S(=O)(=O)N1CCOCC1	/	.	.	.	/	/	/	/
Cc1ccc(-c2cc(C(F)F)n3ncc(C(=O)N4CCN5CCCC5C4)c3n2)cc1 (stereo unspecified)	.	.	.	.	.	.	/	/
C=CCN1C(=O)/C(=C\C(C)=C\c2ccccc2)SC1=S	.	.	.	.	.	.	/	/
O=C(O)CN1C(=O)/C(=C\c2ccccc2OCc2ccc(Cl)cc2)SC1=S	43	.	.	.	.	.	70	.
CCOc1ccc2[nH]c(=O)c(CN(Cc3nnnn3Cc3ccco3)C3CCCCC3)cc2c1	65	.	.	.	.	.	.	.
N#Cc1sc2nc(C3CC3)cc(-c3ccccc3)c2c1N	.	.	.	.	.	.	/	/
O=C(C1=C(O)C(=O)N(c2ncccn2)C1c1ccc(Cl)cc1)c1ccco1 (stereo unspecified)	43	.	.	.	.	.	.	.
Cn1c(CC(=O)Nc2ccccc2Cl)nnc1SCC(=O)NC1CCCCC1	.	.	.	.	.	.	/	/
COc1ccc(C(=O)CSc2nnc(CNC(=O)c3ccco3)n2C)cc1	.	.	.	.	.	.	/	/
Cc1ccc(Cl)cc1NC(=S)NCCCSC1CCCCC1	.	.	.	.	.	.	/	/
CN(CC(=O)Nc1cccc(F)c1)C(=O)CC1CC2CCC1C2 (stereo unspecified)	.	.	.	.	.	.	/	/
Cc1ccc(C(=O)Nc2nnc(CC(=O)N/N=C/c3ccncc3)s2)cc1	.	.	.	.	.	.	/	/
O=c1ccc2[n+]([O-])c3ccc(O)cc3oc-2c1	37	/	.	/	.	.	.	.
COc1ccc(C2(CNC(=O)/C=C/c3ccco3)CCCC2)cc1OC	38	.	.	.	.	.	.	.
O=S(=O)(Nc1nc2ccccc2nc1NCC1CCCO1)c1ccccc1 (stereo unspecified)	.	.	.	.	.	.	/	/
